Reference: the M2OR odorant receptor database

Columns and labels:
Conditions in all cases: stereoisomer not certain
[1] = target: T1, UniProt A2ATE5
T1 sequence (whole entry): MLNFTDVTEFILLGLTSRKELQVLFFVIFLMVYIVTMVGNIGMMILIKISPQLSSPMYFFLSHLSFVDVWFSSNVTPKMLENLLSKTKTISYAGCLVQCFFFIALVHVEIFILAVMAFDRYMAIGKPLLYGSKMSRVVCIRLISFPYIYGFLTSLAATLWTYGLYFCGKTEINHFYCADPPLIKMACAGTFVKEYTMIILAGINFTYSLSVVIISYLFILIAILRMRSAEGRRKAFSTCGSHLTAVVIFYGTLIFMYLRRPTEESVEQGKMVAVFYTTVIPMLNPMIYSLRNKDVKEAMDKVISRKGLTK
Summary of the method: (§1)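 Each receptor–molecule pair is labelled responsive or non-responsive (inactive) according to whether the original authors judged the measured signal statistically different from baseline. The data were taken from the main text and supplementary material of published papers and checked for typos and inconsistencies. Assay methods differed by source, with transient luciferase assays in mammalian cell lines being common.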

[2] = target: T2, UniProt A2AVB0
T2 sequence (whole entry): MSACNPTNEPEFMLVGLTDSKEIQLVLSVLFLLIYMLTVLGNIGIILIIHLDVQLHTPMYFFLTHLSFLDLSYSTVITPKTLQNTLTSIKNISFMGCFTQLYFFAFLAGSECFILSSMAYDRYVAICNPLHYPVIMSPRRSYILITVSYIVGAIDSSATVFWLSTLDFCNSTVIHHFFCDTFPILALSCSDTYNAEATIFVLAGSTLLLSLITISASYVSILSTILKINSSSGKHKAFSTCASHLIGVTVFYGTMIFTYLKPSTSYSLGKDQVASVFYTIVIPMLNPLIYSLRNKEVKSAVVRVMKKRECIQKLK
Summary of the method: as §1

[3] = target: T3, UniProt E9PVX1
T3 sequence (whole entry): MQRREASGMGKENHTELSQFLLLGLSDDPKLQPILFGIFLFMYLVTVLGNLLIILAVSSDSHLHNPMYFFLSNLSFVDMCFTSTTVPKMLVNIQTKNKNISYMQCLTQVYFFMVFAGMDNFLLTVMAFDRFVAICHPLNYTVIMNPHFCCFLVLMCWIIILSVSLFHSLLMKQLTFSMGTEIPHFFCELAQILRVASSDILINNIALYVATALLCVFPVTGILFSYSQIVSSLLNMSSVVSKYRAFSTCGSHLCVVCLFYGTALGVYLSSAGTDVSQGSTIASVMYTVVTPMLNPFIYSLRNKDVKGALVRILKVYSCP
Summary of the method: as §1

[4] = target: T4, UniProt E9PZ66
T4 sequence (whole entry): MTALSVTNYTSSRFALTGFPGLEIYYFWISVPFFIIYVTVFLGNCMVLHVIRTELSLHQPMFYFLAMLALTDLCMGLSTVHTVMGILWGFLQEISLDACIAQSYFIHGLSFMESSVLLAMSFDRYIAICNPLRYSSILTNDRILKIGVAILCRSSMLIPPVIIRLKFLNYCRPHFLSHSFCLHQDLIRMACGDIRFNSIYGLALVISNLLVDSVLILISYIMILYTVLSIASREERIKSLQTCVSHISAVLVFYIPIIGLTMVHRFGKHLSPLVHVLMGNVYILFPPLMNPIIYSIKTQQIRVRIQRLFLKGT
Summary of the method: as §1

[5] = target: T5, UniProt E9Q4X7
T5 sequence (whole entry): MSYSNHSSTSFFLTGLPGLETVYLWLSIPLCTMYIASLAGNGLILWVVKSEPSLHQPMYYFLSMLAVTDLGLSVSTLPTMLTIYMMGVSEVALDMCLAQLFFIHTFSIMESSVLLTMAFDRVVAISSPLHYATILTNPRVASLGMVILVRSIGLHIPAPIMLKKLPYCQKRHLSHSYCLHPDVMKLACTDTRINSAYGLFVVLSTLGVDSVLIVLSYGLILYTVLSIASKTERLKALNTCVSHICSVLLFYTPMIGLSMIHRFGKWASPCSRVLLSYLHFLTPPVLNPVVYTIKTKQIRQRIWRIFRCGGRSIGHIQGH
Summary of the method: as §1

[6] = target: T6, UniProt E9Q546
T6 sequence (whole entry): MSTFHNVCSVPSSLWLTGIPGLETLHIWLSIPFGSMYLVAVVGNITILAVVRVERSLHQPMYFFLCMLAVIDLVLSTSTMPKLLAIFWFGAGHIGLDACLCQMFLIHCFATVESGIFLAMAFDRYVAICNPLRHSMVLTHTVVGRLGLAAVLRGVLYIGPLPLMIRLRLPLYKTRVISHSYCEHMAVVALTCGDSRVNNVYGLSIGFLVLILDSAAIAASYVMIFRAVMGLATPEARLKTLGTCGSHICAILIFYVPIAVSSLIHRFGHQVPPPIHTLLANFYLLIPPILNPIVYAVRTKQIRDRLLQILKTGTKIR
Summary of the method: as §1

[7] = target: T7, UniProt E9Q6Z7
T7 sequence (whole entry): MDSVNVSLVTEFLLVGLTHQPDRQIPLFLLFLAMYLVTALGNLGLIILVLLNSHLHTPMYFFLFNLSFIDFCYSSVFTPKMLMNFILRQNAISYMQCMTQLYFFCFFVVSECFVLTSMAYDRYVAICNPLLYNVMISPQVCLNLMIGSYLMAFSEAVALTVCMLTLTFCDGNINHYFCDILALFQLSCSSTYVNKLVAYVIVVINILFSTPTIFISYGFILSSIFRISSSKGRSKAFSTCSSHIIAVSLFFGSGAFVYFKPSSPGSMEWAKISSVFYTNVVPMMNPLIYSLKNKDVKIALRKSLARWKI
Summary of the method: as §1

[8] = target: T8, UniProt A2AVB5
T8 sequence (whole entry): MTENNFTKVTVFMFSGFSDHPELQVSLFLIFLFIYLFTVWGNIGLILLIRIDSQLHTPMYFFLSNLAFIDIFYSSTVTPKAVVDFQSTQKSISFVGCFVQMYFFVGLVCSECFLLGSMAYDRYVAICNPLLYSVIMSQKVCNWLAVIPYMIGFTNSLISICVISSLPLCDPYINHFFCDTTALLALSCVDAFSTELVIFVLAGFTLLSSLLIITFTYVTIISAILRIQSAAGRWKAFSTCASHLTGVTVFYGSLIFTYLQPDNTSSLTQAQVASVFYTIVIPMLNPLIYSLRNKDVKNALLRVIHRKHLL
Summary of the method: as §1

[9] = target: T9, UniProt B2RVX8
T9 sequence (whole entry): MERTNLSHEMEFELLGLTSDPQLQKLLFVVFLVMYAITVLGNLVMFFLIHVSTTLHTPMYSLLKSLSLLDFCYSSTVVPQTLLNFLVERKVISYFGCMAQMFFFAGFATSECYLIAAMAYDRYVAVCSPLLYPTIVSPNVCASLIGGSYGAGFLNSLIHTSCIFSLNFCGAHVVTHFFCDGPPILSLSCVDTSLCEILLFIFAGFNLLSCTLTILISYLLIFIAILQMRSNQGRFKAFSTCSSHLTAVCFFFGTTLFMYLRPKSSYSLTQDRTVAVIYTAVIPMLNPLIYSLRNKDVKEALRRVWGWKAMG
Summary of the method: as §1

[10] = target: T10, UniProt K7N609
T10 sequence (whole entry): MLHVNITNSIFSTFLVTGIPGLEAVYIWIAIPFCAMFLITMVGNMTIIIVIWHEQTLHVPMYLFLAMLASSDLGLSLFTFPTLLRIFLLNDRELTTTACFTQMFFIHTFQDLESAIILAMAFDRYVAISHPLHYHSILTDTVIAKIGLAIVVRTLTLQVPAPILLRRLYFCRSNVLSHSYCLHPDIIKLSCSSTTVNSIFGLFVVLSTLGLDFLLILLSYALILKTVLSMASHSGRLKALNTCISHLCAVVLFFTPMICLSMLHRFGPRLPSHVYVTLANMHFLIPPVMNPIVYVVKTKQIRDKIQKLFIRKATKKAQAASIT
Summary of the method: as §1

[11] = target: T11, UniProt E1BM68
T11 sequence (whole entry): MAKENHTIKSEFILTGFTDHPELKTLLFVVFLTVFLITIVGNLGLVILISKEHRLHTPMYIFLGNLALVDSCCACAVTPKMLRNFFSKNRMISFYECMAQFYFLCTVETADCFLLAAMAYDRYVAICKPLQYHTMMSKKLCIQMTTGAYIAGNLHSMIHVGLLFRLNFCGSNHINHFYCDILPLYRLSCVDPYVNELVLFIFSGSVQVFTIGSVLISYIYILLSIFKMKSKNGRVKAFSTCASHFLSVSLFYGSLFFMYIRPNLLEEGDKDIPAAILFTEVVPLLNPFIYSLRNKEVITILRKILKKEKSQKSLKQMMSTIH
Summary of the method: as §1

[12] = target: T12, UniProt E9QAT7
T12 sequence (whole entry): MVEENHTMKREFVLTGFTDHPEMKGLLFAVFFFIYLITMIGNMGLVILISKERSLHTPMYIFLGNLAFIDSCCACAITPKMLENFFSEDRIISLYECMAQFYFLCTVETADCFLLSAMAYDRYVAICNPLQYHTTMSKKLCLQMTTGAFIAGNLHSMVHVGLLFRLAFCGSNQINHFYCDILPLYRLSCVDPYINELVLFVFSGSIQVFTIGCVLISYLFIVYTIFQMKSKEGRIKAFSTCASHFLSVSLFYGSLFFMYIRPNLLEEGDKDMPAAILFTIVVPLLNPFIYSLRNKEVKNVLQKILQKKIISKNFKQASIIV
Summary of the method: as §1

[13] = target: T13, UniProt E9PX47
T13 sequence (whole entry): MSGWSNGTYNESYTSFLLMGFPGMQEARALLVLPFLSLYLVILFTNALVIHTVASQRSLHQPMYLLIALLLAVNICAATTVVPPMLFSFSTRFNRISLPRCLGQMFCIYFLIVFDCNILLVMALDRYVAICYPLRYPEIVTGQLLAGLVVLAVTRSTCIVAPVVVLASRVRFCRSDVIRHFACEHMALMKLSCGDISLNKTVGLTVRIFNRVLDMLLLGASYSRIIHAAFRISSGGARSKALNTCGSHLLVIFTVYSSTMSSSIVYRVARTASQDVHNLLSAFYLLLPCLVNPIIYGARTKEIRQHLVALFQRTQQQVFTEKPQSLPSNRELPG
Summary of the method: as §1

[14] = target: T14, UniProt E9PXN3
T14 sequence (whole entry): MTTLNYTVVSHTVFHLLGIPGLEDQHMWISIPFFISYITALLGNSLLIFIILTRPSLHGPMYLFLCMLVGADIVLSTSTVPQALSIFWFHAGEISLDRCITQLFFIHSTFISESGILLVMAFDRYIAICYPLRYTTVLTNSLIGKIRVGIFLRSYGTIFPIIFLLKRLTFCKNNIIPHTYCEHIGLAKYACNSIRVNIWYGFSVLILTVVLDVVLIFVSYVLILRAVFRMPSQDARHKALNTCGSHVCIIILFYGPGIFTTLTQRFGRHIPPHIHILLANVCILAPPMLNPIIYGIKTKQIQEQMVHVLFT
Summary of the method: as §1

[15] = target: UniProt A2AVA9
Summary of the method: as §1

[16] = target: UniProt A2AVC3
Summary of the method: as §1

[17] = target: UniProt E9PXH6
Summary of the method: as §1

[18] = target: UniProt E9Q891
Summary of the method: as §1

[19] = target: UniProt K7N5T5
Summary of the method: as §1

Measured: odorant receptor agonist call

Chain of UniProt A2AVC3 (A2AVC3 as listed by the source): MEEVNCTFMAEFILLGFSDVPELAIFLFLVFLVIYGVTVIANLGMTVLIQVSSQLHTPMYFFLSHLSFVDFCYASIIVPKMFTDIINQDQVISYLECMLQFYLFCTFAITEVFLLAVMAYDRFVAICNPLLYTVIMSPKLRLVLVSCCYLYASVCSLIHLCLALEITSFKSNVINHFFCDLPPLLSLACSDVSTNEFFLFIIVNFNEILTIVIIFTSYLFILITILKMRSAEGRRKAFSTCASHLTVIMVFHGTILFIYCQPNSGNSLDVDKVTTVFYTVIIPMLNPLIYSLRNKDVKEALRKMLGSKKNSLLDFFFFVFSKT
Chain of UniProt K7N5T5 (K7N5T5 as listed by the source): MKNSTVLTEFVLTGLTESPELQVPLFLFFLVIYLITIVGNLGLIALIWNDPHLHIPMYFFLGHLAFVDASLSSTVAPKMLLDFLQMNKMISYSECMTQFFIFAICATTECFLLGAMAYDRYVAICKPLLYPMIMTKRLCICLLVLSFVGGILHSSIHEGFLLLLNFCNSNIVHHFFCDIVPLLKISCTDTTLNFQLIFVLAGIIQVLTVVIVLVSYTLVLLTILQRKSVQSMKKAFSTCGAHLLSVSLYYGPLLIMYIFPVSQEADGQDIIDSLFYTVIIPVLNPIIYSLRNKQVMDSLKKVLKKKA
Chain of UniProt E9PXH6 (E9PXH6 as listed by the source): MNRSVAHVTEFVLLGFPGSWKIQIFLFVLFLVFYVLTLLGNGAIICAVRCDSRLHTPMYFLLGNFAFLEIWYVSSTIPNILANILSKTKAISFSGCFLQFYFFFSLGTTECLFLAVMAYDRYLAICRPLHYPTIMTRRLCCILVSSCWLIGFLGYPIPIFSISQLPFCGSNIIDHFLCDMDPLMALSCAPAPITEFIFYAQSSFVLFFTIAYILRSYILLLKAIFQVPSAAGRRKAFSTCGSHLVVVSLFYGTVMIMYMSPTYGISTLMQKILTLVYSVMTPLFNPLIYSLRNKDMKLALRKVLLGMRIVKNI
Chain of UniProt E9Q891 (E9Q891 as listed by the source): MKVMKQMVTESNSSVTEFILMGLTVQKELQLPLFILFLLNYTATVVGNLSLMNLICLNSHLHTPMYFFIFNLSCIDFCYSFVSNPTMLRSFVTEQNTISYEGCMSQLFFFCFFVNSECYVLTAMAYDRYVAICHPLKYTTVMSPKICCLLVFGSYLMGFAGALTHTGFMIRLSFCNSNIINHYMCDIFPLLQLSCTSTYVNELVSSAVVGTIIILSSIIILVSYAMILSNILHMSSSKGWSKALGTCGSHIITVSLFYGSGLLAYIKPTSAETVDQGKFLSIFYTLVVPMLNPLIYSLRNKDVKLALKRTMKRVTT
Chain of UniProt A2AVA9 (A2AVA9 as listed by the source): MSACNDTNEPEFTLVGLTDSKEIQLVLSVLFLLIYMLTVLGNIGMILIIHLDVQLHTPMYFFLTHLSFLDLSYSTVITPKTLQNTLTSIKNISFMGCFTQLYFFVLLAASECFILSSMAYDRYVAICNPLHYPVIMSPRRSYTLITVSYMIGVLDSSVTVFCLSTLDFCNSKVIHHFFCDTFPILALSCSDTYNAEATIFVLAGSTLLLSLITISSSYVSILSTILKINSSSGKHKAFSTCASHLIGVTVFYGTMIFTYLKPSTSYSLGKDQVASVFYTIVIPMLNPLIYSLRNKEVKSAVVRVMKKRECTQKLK

CC(=O)C=CC1=C(C)CCCC1(C)C
inactive: [1] | [2] | [3] | [4] | [5] | [6] | [7]

OCC=Cc1ccccc1
inactive: [1] | [2] | [3] | [4] | [5] | [6] | [7]

CCSSCC
inactive: [1] | [2] | [3] | [4] | [5] | [6] | [7]

CCCCCO
inactive: [8] | [9] | [6] | [10]

CC(=O)OCCc1ccccc1
inactive: [1] | [2] | [3] | [4] | [5] | [6] | [7]

CCOC(=O)CC(C)C
inactive: [1] | [2] | [3] | [4] | [5] | [6] | [7]

CC1=NC(C)C(C)S1 (stereo unspecified)
active: [11] | [12]

C=C(C)C1CC=C(C)CC1 (stereo unspecified)
inactive: [1] | [2] | [3] | [4] | [5] | [6] | [7]

Cc1occc1SSc1ccoc1C
inactive: [1] | [2] | [3] | [4] | [5] | [6] | [7]

CCCC(C)=O
inactive: [8] | [9] | [13] | [14] | [6] | [10]

CCC(C(=O)O)c1ccccc1 (stereo unspecified)
inactive: [8] | [9] | [6] | [10]

OCCc1ccccc1
inactive: [1] | [2] | [3] | [4] | [5] | [6] | [7]

C=C1C2CCC(C2)C1(C)C (stereo unspecified)
inactive: [1] | [2] | [3] | [4] | [5] | [6] | [7]

CC1CCC(C(C)C)C(=O)C1 (stereo unspecified)
inactive: [1] | [2] | [3] | [4] | [5] | [6] | [7]

C=CC(=C)CCC=C(C)C
inactive: [1] | [2] | [3] | [4] | [5] | [6] | [7]

C=CC(=O)CCCCC
inactive: [1] | [2] | [3] | [4] | [5] | [6] | [7]

O=c1ccc2ccccc2o1
inactive: [16] | [9] | [6] | [19] | [10]
active: [15] | [8] | [17] | [18]

O=C(O)C1CCC1
inactive: [1] | [2] | [3] | [4] | [5] | [6] | [7]

CCCCCCC(=O)[O-].[H+]
inactive: [8] | [9] | [13] | [6] | [10]
